Assay results as given in ChEMBL document CHEMBL1143935, “Synthesis and biological evaluation of novel dimiracetam derivatives useful for the treatment of neuropathic pain” (Bioorg Med Chem, 2008).
Activity calls are given as the source filed them.

How the values were obtained:
[1] = tested on: Rattus norvegicus; assay: Antihyperalgesic activity in Sprague-Dawley rat assessed as lesioned paw pressure threshold at 10 ug/kg, icv after 30 mins; assay type: functional
Summary of the method: (§1)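 Sciatic nerve-ligated (chronic constriction injury, Bennett–Xie) male Sprague–Dawley rats, 150–200 g, dosed i.c.v.; saline served as vehicle. Paw withdrawal threshold (g) of the lesioned paw was read by analgesimeter before dosing and at 30, 45 and 60 min, max force 240 g. Baseline outliers (<40 g, >75 g) were excluded. Mean ± SEM of 8–14 rats; ANOVA with Fisher PLSD.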

[2] = tested on: Rattus norvegicus; assay: Antihyperalgesic activity in Sprague-Dawley rat assessed as lesioned paw pressure threshold at 10 ug/kg, icv after 45 mins; assay type: functional; summary of the method: as §1
[3] = tested on: Rattus norvegicus; assay: Antihyperalgesic activity in Sprague-Dawley rat assessed as lesioned paw pressure threshold at 10 ug/kg, icv after 60 mins; assay type: functional; summary of the method: as §1
[4] = tested on: Rattus norvegicus; assay: Analgesic activity against nerve injury-induced hyperalgesia in Sprague-Dawley rat assessed as increase in lesional paw pressure threshold at 50 mg/kg, po after 30 to 60 mins; assay type: functional, organism-based; set-up: dose 50 mg/kg
Summary of the method: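 Male Sprague–Dawley rats, 150–200 g, with chronic constriction injury (loose ligatures on right common sciatic nerve, chloral hydrate anaesthesia); oral dosing. Paw pressure analgesimeter measured withdrawal/first-struggle force (g) on lesioned and contralateral paws before and 30, 45, 60 min after dosing. Pre-dose scores below 40 g or above 75 g excluded; 240 g cutoff. Means of 6–11 rats; ANOVA with Fisher's PLSD.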

[5] = species on record: Rattus norvegicus; assay: Analgesic activity against streptozotocin-induced hyperalgesia in Sprague-Dawley rat assessed as increase in paw mechanical threshold; assay type: functional, organism-based
Summary of the method: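 Male Sprague–Dawley rats, 150–200 g, given streptozotocin 50 mg/kg ip and tested 21 days later; compound given orally at 30–100 mg/kg, with non-diabetic controls. Paw pressure analgesimeter recorded force (g) causing first struggle before and 30, 45, 60 min after dosing; 240 g cutoff. Means of 9–10 rats; ANOVA with Fisher's PLSD.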

[6] = tested on: Rattus norvegicus; assay: Antihyperalgesic activity in Sprague-Dawley rat assessed as lesioned paw pressure threshold at 100 ug/kg, icv after 30 mins; assay type: functional; summary of the method: as §1
[7] = tested on: Rattus norvegicus; assay: Antihyperalgesic activity in Sprague-Dawley rat assessed as lesioned paw pressure threshold at 100 ug/kg, icv after 45 mins; assay type: functional; summary of the method: as §1
[8] = tested on: Rattus norvegicus; assay: Antihyperalgesic activity in Sprague-Dawley rat assessed as lesioned paw pressure threshold at 100 ug/kg, icv after 60 mins; assay type: functional; summary of the method: as §1
[9] = tested on: Rattus norvegicus; assay: Antihyperalgesic activity in Sprague-Dawley rat assessed as lesioned paw pressure threshold at 30 ug/kg, icv after 30 mins; assay type: functional; summary of the method: as §1
[10] = tested on: Rattus norvegicus; assay: Antihyperalgesic activity in Sprague-Dawley rat assessed as lesioned paw pressure threshold at 30 ug/kg, icv after 45 mins; assay type: functional; summary of the method: as §1
[11] = tested on: Rattus norvegicus; assay: Antihyperalgesic activity in Sprague-Dawley rat assessed as lesioned paw pressure threshold at 30 ug/kg, icv after 60 mins; assay type: functional; summary of the method: as §1
[12] = tested on: Rattus norvegicus; assay: Antihyperalgesic activity in Sprague-Dawley rat assessed as lesioned paw pressure threshold at 500 ug/kg, icv after 45 mins; assay type: functional
Summary of the method: (§2)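 Male Sprague–Dawley rats, 150–200 g, with right sciatic nerve chronic constriction injury (Bennett–Xie). Compound given i.c.v. and withdrawal threshold (g) on lesioned and contralateral paws measured with an analgesimeter before dosing and at 30, 45, 60 min. Pre-dose scores outside 40–75 g excluded; 240 g maximum force. 8–14 rats per group; ANOVA with Fisher's PLSD.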

[13] = tested on: Rattus norvegicus; assay: Antihyperalgesic activity in Sprague-Dawley rat assessed as lesioned paw pressure threshold at 500 ug/kg, icv after 60 mins; assay type: functional; summary of the method: as §2
[14] = tested on: Rattus norvegicus; assay: Antihyperalgesic activity in Sprague-Dawley rat assessed as lesioned paw pressure threshold at 500 ug/kg, icv after 30 mins; assay type: functional; summary of the method: as §2
[15] = tested on: Rattus norvegicus; assay: Neurotoxicity in Sprague-Dawley rat assessed as behavioural impairment at 100 mg/kg, po by rotarod test; assay type: toxicity, organism-based; set-up: dose 100 mg/kg, route oral; conditions: in vivo
Summary of the method: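 Rotarod motor incoordination test in male Sprague–Dawley rats: animals walk against the rotating drum for 30 s, and the readout is the number of falls in 30 s.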

[16] = tested on: Rattus norvegicus; assay: Analgesic activity against nerve injury-induced hyperalgesia in Sprague-Dawley rat assessed as increase in lesional paw pressure threshold at 30 mg/kg, po after 30 to 60 mins; assay type: functional, organism-based; set-up: dose 30 mg/kg
Summary of the method: (§3)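 Male Sprague–Dawley rats (150–200 g) given a chronic constriction injury: loose ligatures on the right common sciatic nerve (Bennett–Xie), under chloral hydrate anaesthesia. Oral dosing. Analgesimeter paw pressure; withdrawal force in g recorded before and 30, 45, 60 min after dosing, cut-off 240 g. Rats below 40 g or above 75 g at baseline were excluded. Mean ± SEM, 6–11 rats; ANOVA with Fisher PLSD.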

[17] = tested on: Rattus norvegicus; assay: Analgesic activity against nerve injury-induced hyperalgesia in Sprague-Dawley rat assessed as increase in lesional paw pressure threshold at 10 mg/kg, po after 30 to 60 mins; assay type: functional, organism-based; set-up: dose 10 mg/kg; summary of the method: as §3
[18] = tested on: Rattus norvegicus; assay: Analgesic activity against streptozotocin-induced hyperalgesia in Sprague-Dawley rat assessed as increase in paw mechanical threshold at 50 mg/kg, po; assay type: functional, organism-based; set-up: dose 50 mg/kg
Summary of the method: (§4)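 Male Sprague–Dawley rats (150–200 g) were given streptozotocin 50 mg/kg ip and tested 21 days later. Oral dosing; paw pressure analgesimeter read as the force (g) at first struggling, before and at 30–60 min after dosing, cut-off 240 g. Rats below 40 g or above 75 g at baseline were excluded. Mean ± SEM, 9–10 rats; ANOVA with Fisher PLSD.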

[19] = tested on: Rattus norvegicus; assay: Analgesic activity against streptozotocin-induced hyperalgesia in Sprague-Dawley rat assessed as increase in paw mechanical threshold at 100 mg/kg, po; assay type: functional, organism-based; set-up: dose 100 mg/kg; summary of the method: as §4

Compound: N#Cc1ccc(N2C(=O)CN3C(=O)CCC32)cc1 (stereo not drawn)
- Activity [1]: 59.4 g
- Activity [2]: 55.3 g
- Activity [3]: 58.2 g
- Activity [4]: Active
- Activity [5]: Dose-dependent effect

Compound: O=C1CN2C(=O)CCC2N1 (stereo not drawn) [DIMIRACETAM]
- Activity [6]: 41 g
- Activity [7]: 42.8 g
- Activity [8]: 39.2 g

Compound: NCC1(CC(=O)O)CCCCC1 [GABAPENTIN]
- Activity [9]: 46.3 g
- Activity [10]: 43.5 g
- Activity [11]: 46.1 g

Compound: CC(C)c1cccc(N2C(=O)CN3C(=O)CCC32)c1 (stereo not drawn)
- Activity [9]: 48.5 g
- Activity [10]: 43.7 g
- Activity [11]: 42.5 g

Compound: CC[C@@H](C(N)=O)N1CCCC1=O [LEVETIRACETAM]
- Activity [12]: 52.1
- Activity [13]: 49.3
- Activity [14]: 51.8

Compound: Cc1cccc(N2C(=O)CN3C(=O)CCC32)c1 (stereo not drawn)
- Activity [1]: 59.3 g
- Activity [2]: 63.4 g
- Activity [3]: 51.2 g

Compound: N#Cc1cccc(N2C(=O)CN3C(=O)CCC32)c1 (stereo not drawn)
- Activity [9]: 49.7 g
- Activity [10]: 55.4 g
- Activity [4]: Active
- Activity [5]: Dose-dependent effect
- Activity [15]: Non-toxic
- Activity [11]: 46.8 g

Compound: Cc1ccc(N2C(=O)CN3C(=O)CCC32)cc1 (stereo not drawn)
- Activity [1]: 54 g
- Activity [2]: 57.4 g
- Activity [3]: 45.4 g
- Activity [16]: Active
- Activity [17]: inactive
- Activity [18]: Active
- Activity [19]: Active
- Activity [15]: Non-toxic

Compound: Cc1cccc(C)c1NC(=O)CN1CCCC1=O [NEFIRACETAM]
- Activity [9]: 46.7 g
- Activity [10]: 49.5 g
- Activity [11]: 47.6 g

Compound: O=C1CCC2N1CC(=O)N2c1ccccc1 (stereo not drawn)
- Activity [9]: 51.7 g
- Activity [10]: 52.7 g
- Activity [11]: 53.3 g

Compound: Cc1ccccc1N1C(=O)CN2C(=O)CCC21 (stereo not drawn)
- Activity [9]: 46.7 g
- Activity [10]: 55.3 g
- Activity [11]: 54.8 g
